Tests used:
Albumin [1] = biological target: T1, Albumin (Homo sapiens, UniProt P02768); test: Binding affinity to human serum albumin assessed as Stern-Volmer quenching constant at 290 K after 10 mins by fluorescence assay; assay type: ADME; details: isolated protein
Procedure, shortened: (§1)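 HSA at 0.4 µM in 20 mM Tris pH 7.4, titrated with prodigiosin at 0–3.2 µM from a methanol stock. Samples equilibrated 10 min after each addition. Excitation 295 nm, emission 310–600 nm, intensity read at the emission maximum. Run at 290, 300 and 310 K. Kb and n from log[(F0−F)/F] versus log[Q].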

Albumin [2] = biological target: T1, Albumin; test: Binding affinity to human serum albumin assessed as Stern-Volmer quenching constant at 300 K after 10 mins by fluorescence assay; assay type: ADME; details: isolated protein; procedure, shortened: as §1
Albumin [3] = biological target: T1, Albumin; test: Binding affinity to human serum albumin assessed as Stern-Volmer quenching constant at 310 K after 10 mins by fluorescence assay; assay type: ADME; details: isolated protein; procedure, shortened: as §1
Beta-lactoglobulin [4] = biological target: T2, Beta-lactoglobulin (Bos taurus, UniProt P02754); test: Binding affinity to bovine beta-lactoglobulin assessed as Stern-Volmer quenching constant at 290 K after 10 mins by fluorescence assay; assay type: ADME; details: cattle
T2 sequence (P02754 whole entry): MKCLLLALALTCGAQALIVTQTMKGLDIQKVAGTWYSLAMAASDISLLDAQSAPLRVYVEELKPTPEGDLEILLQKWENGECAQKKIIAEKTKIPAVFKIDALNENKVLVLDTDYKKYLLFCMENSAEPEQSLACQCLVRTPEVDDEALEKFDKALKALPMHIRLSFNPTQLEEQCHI
Procedure, shortened: (§2)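 Intrinsic Trp fluorescence of β-Lg at 1 µM in Tris-HCl pH 7.4, titrated with prodigiosin added from a methanol stock. Samples equilibrated 10 min after each addition. Excitation 295 nm, emission 310–600 nm, intensity read at the emission maximum. Run at 290, 300 and 310 K with a water-bath thermostat. Binding parameters taken from quenching data.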

Beta-lactoglobulin [5] = biological target: T2, Beta-lactoglobulin; test: Binding affinity to bovine beta-lactoglobulin assessed as Stern-Volmer quenching constant at 300 K after 10 mins by fluorescence assay; assay type: ADME; details: cattle; procedure, shortened: as §2
Beta-lactoglobulin [6] = biological target: T2, Beta-lactoglobulin; test: Binding affinity to bovine beta-lactoglobulin assessed as Stern-Volmer quenching constant at 310 K after 10 mins by fluorescence assay; assay type: ADME; details: cattle; procedure, shortened: as §2
Albumin [7] = biological target: T1, Albumin; test: Binding affinity to human serum albumin assessed as bimolecular quenching rate constant at 290 K after 10 mins by fluorescence assay; assay type: ADME; details: isolated protein; procedure, shortened: as §1
Albumin [8] = biological target: T1, Albumin; test: Binding affinity to human serum albumin assessed as bimolecular quenching rate constant at 300 K after 10 mins by fluorescence assay; assay type: ADME; details: isolated protein; procedure, shortened: as §1
Albumin [9] = biological target: T1, Albumin; test: Binding affinity to human serum albumin assessed as bimolecular quenching rate constant at 310 K after 10 mins by fluorescence assay; assay type: ADME; details: isolated protein; procedure, shortened: as §1
Beta-lactoglobulin [10] = biological target: T2, Beta-lactoglobulin; test: Binding affinity to bovine beta-lactoglobulin assessed as bimolecular quenching rate constant at 290 K after 10 mins by fluorescence assay; assay type: ADME; details: cattle; procedure, shortened: as §2
Beta-lactoglobulin [11] = biological target: T2, Beta-lactoglobulin; test: Binding affinity to bovine beta-lactoglobulin assessed as bimolecular quenching rate constant at 300 K after 10 mins by fluorescence assay; assay type: ADME; details: cattle; procedure, shortened: as §2
Beta-lactoglobulin [12] = biological target: T2, Beta-lactoglobulin; test: Binding affinity to bovine beta-lactoglobulin assessed as bimolecular quenching rate constant at 310 K after 10 mins by fluorescence assay; assay type: ADME; details: cattle; procedure, shortened: as §2
Albumin [13] = biological target: T1, Albumin; test: Binding affinity to human serum albumin at 290 K after 10 mins by fluorescence assay; assay type: ADME; details: isolated protein; procedure, shortened: as §1
Albumin [14] = biological target: T1, Albumin; test: Binding affinity to human serum albumin at 300 K after 10 mins by fluorescence assay; assay type: ADME; details: isolated protein; procedure, shortened: as §1
Albumin [15] = biological target: T1, Albumin; test: Binding affinity to human serum albumin at 310 K after 10 mins by fluorescence assay; assay type: ADME; details: isolated protein; procedure, shortened: as §1
Beta-lactoglobulin [16] = biological target: T2, Beta-lactoglobulin; test: Binding affinity to bovine beta-lactoglobulin at 290 K after 10 mins by fluorescence assay; assay type: ADME; details: cattle; procedure, shortened: as §2
Beta-lactoglobulin [17] = biological target: T2, Beta-lactoglobulin; test: Binding affinity to bovine beta-lactoglobulin at 300 K after 10 mins by fluorescence assay; assay type: ADME; details: cattle; procedure, shortened: as §2
Beta-lactoglobulin [18] = biological target: T2, Beta-lactoglobulin; test: Binding affinity to bovine beta-lactoglobulin at 310 K after 10 mins by fluorescence assay; assay type: ADME; details: cattle; procedure, shortened: as §2
Albumin [19] = biological target: T1, Albumin; test: Binding affinity to human serum albumin assessed as quenching of protein-compound complex at protein/compound molar ratio of 5 at 290 K after 10 mins by fluorescence assay; assay type: ADME; details: isolated protein; procedure, shortened: as §1
Beta-lactoglobulin [20] = biological target: T2, Beta-lactoglobulin; test: Binding affinity to bovine beta-lactoglobulin assessed as association constant at pH 7.4 after 30 mins by fluorescence assay; assay type: ADME; details: cattle, pH 7.4, 0.5 h
Procedure, shortened: (§3)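 β-Lg solutions at pH 3.0, 5.5 and 7.4, incubated 30 min at 25 °C before prodigiosin was added. Intrinsic fluorescence excited at 295 nm, emission monitored at 310–600 nm.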

Beta-lactoglobulin [21] = biological target: T2, Beta-lactoglobulin; test: Binding affinity to bovine beta-lactoglobulin assessed as association constant at pH 5.5 after 30 mins by fluorescence assay; assay type: ADME; details: cattle, pH 5.5, 0.5 h; procedure, shortened: as §3
Beta-lactoglobulin [22] = biological target: T2, Beta-lactoglobulin; test: Binding affinity to bovine beta-lactoglobulin assessed as association constant at pH 3 after 30 mins by fluorescence assay; assay type: ADME; details: cattle, pH 3, 0.5 h; procedure, shortened: as §3
Albumin [23] = biological target: T1, Albumin; test: Displacement of warfarin from human serum albumin at 0.4 to 3.2 uM after 30 mins by fluorescence assay; details: 0.5 h
Procedure, shortened: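 HSA and warfarin at equal (1:1) concentrations, preincubated 30 min. Prodigiosin added at 0.4–3 µM. Fluorescence excited at 295 nm and recorded at 310–600 nm, with and without prodigiosin.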

Albumin [24] = biological target: T1, Albumin; test: Binding affinity to human serum albumin assessed as quenching of protein-compound complex at protein/compound molar ratio of 7 at 300 to 310 K after 10 mins by fluorescence assay; assay type: ADME; details: isolated protein; procedure, shortened: as §1
[25] = biological target: Beta-lactoglobulin (Bos taurus) (UniProt P02754); test: Binding affinity to bovine beta-lactoglobulin assessed as quenching of protein-compound complex at protein/compound molar ratio of 4 at 310 K after 10 mins by fluorescence assay; details: isolated protein
[26] = biological target: Beta-lactoglobulin (Bos taurus) (UniProt P02754); test: Binding affinity to bovine beta-lactoglobulin assessed as quenching of protein-compound complex at protein/compound molar ratio of 7 at 290 K after 10 mins by fluorescence assay; details: isolated protein
[27] = biological target: Beta-lactoglobulin (Bos taurus) (UniProt P02754); test: Binding affinity to bovine beta-lactoglobulin assessed as quenching of protein-compound complex at protein/compound molar ratio of 7 at 300 K after 10 mins by fluorescence assay; details: isolated protein

T1 sequence (P02768 whole entry): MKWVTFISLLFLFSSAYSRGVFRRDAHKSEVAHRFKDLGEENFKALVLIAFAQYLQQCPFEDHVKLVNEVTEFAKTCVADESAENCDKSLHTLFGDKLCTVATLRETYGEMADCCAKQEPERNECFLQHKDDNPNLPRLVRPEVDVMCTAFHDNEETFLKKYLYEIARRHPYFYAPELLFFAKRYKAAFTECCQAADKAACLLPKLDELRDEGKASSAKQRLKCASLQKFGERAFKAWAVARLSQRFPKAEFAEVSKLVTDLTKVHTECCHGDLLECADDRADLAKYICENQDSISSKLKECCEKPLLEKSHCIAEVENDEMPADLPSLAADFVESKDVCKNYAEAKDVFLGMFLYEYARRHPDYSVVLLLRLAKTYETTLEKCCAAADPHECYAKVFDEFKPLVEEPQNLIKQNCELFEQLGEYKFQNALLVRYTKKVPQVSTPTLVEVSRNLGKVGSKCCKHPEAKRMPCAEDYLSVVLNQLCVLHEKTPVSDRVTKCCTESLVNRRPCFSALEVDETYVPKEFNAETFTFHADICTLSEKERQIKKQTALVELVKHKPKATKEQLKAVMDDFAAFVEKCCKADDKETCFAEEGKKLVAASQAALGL

CCCCCC1=C/C(=C\c2[nH]c(-c3ccc[nH]3)cc2OC)N=C1C
KSV (Albumin [1]): 8.14 ×10⁴ /M
KSV (Albumin [2]): 6.891 ×10⁴ /M
KSV (Albumin [3]): 4.043 ×10⁴ /M
KSV (Beta-lactoglobulin [4]): 5.02 ×10⁴ /M
KSV (Beta-lactoglobulin [5]): 7.28 ×10⁴ /M
KSV (Beta-lactoglobulin [6]): 10.6 ×10⁴ /M
Kq (Albumin [7]): 8.14 ×10¹² /M/s
Kq (Albumin [8]): 6.891 ×10¹² /M/s
Kq (Albumin [9]): 4.043 ×10¹² /M/s
Kq (Beta-lactoglobulin [10]): 3.92 ×10¹² /M/s
Kq (Beta-lactoglobulin [11]): 5.69 ×10¹² /M/s
Kq (Beta-lactoglobulin [12]): 8.28 ×10¹² /M/s
Activity (Albumin [13]): Dose-dependent effect
Kb (Albumin [13]): 48400 M⁻¹
Activity (Albumin [14]): Dose-dependent effect
Kb (Albumin [14]): 44100 M⁻¹
Activity (Albumin [15]): Dose-dependent effect
Kb (Albumin [15]): 34000 M⁻¹
Kb (Beta-lactoglobulin [16]): 12500 M⁻¹
Kb (Beta-lactoglobulin [17]): 19900 M⁻¹
Kb (Beta-lactoglobulin [18]): 53700 M⁻¹
Activity (Albumin [19]): 80%
Ka (Beta-lactoglobulin [20]): 1.99 ×10⁴ /M
Ka (Beta-lactoglobulin [21]): 1548 M⁻¹
Ka (Beta-lactoglobulin [22]): 184 M⁻¹
Activity (Albumin [23]): Active
Activity (Albumin [24]): 85%
Activity [25]: 90%
Activity [26]: 78%
Activity [27]: 82%
